Laboratory results from ChEMBL document CHEMBL3632558, “Synthesis, antimycobacterial and antibacterial activity of l-[(1R,2S)-2-fluorocyclopropyl]naphthyridone derivatives containing an oxime-functionalized pyrrolidine moiety” (2015).
≈ marks a conversion by molar mass, not a printed value.

Tests used:
Format in all cases: functional
[1] = system: Staphylococcus epidermidis; assay: Antibacterial activity against methicillin-sensitive Staphylococcus epidermidis 14-2 after 18 to 24 hrs
How it was run: (§1)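 MIC by standard NCCLS reference procedure (M100-S11); lowest concentration of compound inhibiting visible bacterial growth after incubation at 35 °C for 18–24 h, read as complete inhibition of growth. Ciprofloxacin, levofloxacin and moxifloxacin run alongside as reference agents.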

[2] = system: Streptococcus pneumoniae; assay: Antibacterial activity against Streptococcus pneumoniae ATCC 19615 after 18 to 24 hrs; how it was run: as §1
[3] = system: Klebsiella pneumoniae; assay: Antibacterial activity against ESBL-positive Klebsiella pneumoniae 14-18 after 18 to 24 hrs; how it was run: as §1
[4] = system: Enterococcus faecalis; assay: Antibacterial activity against Enterococcus faecalis 14-2 after 18 to 24 hrs; how it was run: as §1
[5] = system: Klebsiella pneumoniae; assay: Antibacterial activity against Klebsiella pneumoniae 14-1 after 18 to 24 hrs; how it was run: as §1
[6] = system: Staphylococcus aureus; assay: Antibacterial activity against methicillin-sensitive Staphylococcus aureus 14-3 after 18 to 24 hrs; how it was run: as §1
[7] = system: Escherichia coli; assay: Antibacterial activity against ESBL-positive Escherichia coli 14-1 after 18 to 24 hrs; how it was run: as §1
[8] = system: Klebsiella pneumoniae; assay: Antibacterial activity against Klebsiella pneumoniae 14-2 after 18 to 24 hrs; how it was run: as §1
[9] = system: Staphylococcus aureus; assay: Antibacterial activity against methicillin-sensitive Staphylococcus aureus 14-4 after 18 to 24 hrs; how it was run: as §1
[10] = system: Pseudomonas aeruginosa; assay: Antibacterial activity against Pseudomonas aeruginosa 14-14 after 18 to 24 hrs; how it was run: as §1
[11] = system: Pseudomonas aeruginosa; assay: Antibacterial activity against Pseudomonas aeruginosa 14-16 after 18 to 24 hrs; how it was run: as §1
[12] = system: Enterococcus faecalis; assay: Antibacterial activity against Enterococcus faecalis 14-1 after 18 to 24 hrs; how it was run: as §1
[13] = system: Staphylococcus aureus; assay: Antibacterial activity against methicillin-resistant Staphylococcus aureus 14-5 after 18 to 24 hrs
[14] = system: Escherichia coli; assay: Antibacterial activity against ESBL-positive Escherichia coli 14-2 after 18 to 24 hrs; how it was run: as §1
[15] = system: Staphylococcus aureus; assay: Antibacterial activity against methicillin-sensitive Staphylococcus aureus 14-1 after 18 to 24 hrs; how it was run: as §1
[16] = system: Pseudomonas aeruginosa; assay: Antibacterial activity against Pseudomonas aeruginosa 14-19 after 18 to 24 hrs; how it was run: as §1
[17] = system: Klebsiella pneumoniae; assay: Antibacterial activity against ESBL-positive Klebsiella pneumoniae 14-19 after 18 to 24 hrs; how it was run: as §1
[18] = system: Escherichia coli; assay: Antibacterial activity against Escherichia coli 14-2 after 18 to 24 hrs; how it was run: as §1
[19] = system: Enterococcus faecium; assay: Antibacterial activity against Enterococcus faecium 14-5 after 18 to 24 hrs; how it was run: as §1
[20] = system: Staphylococcus epidermidis; assay: Antibacterial activity against methicillin-resistant Staphylococcus epidermidis 14-39 after 18 to 24 hrs
[21] = system: Staphylococcus aureus; assay: Antibacterial activity against Staphylococcus aureus CMCC 26003 after 18 to 24 hrs; how it was run: as §1
[22] = system: Klebsiella pneumoniae; assay: Antibacterial activity against Klebsiella pneumoniae 14-3 after 18 to 24 hrs; how it was run: as §1
[23] = system: Klebsiella pneumoniae; assay: Antibacterial activity against ESBL-positive Klebsiella pneumoniae 14-17 after 18 to 24 hrs; how it was run: as §1
[24] = system: Escherichia coli; assay: Antibacterial activity against Escherichia coli 14-1 after 18 to 24 hrs; how it was run: as §1
[25] = system: Mycobacterium tuberculosis; assay: Antimycobacterial activity against Mycobacterium tuberculosis H37Rv ATCC 27294 by alamar blue assay
How it was run: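 Microplate Alamar Blue Assay; MIC is the lowest concentration giving ≥90% reduction in fluorescence relative to the mean of replicate bacterium-only controls. MDR strain 6133 is resistant to isoniazid and rifampicin.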

[26] = system: Staphylococcus epidermidis; assay: Antibacterial activity against methicillin-resistant Staphylococcus epidermidis 14-37 after 18 to 24 hrs
[27] = system: Enterococcus faecium; assay: Antibacterial activity against Enterococcus faecium 14-6 after 18 to 24 hrs; how it was run: as §1
[28] = system: Pseudomonas aeruginosa; assay: Antibacterial activity against Pseudomonas aeruginosa 14-15 after 18 to 24 hrs; how it was run: as §1
[29] = system: Pseudomonas aeruginosa; assay: Antibacterial activity against Pseudomonas aeruginosa ATCC 27853 after 18 to 24 hrs; how it was run: as §1
[30] = system: Staphylococcus epidermidis; assay: Antibacterial activity against methicillin-resistant Staphylococcus epidermidis 14-22 after 18 to 24 hrs
[31] = system: Pseudomonas aeruginosa; assay: Antibacterial activity against Pseudomonas aeruginosa 14-9 after 18 to 24 hrs; how it was run: as §1
[32] = system: Staphylococcus aureus; assay: Antibacterial activity against methicillin-sensitive Staphylococcus aureus 14-2 after 18 to 24 hrs; how it was run: as §1
[33] = system: Escherichia coli; assay: Antibacterial activity against Escherichia coli ATCC 25922 after 18 to 24 hrs; how it was run: as §1
[34] = system: Staphylococcus aureus; assay: Antibacterial activity against methicillin-resistant Staphylococcus aureus 14-4 after 18 to 24 hrs
[35] = system: Klebsiella pneumoniae; assay: Antibacterial activity against Klebsiella pneumoniae 14-4 after 18 to 24 hrs; how it was run: as §1
[36] = system: Enterococcus faecium; assay: Antibacterial activity against Enterococcus faecium 14-2 after 18 to 24 hrs; how it was run: as §1
[37] = system: Staphylococcus epidermidis; assay: Antibacterial activity against methicillin-resistant Staphylococcus epidermidis 14-21 after 18 to 24 hrs
[38] = system: Enterococcus faecium; assay: Antibacterial activity against Enterococcus faecium 14-1 after 18 to 24 hrs; how it was run: as §1

Row | Structure (SMILES) | MIC [1] | MIC [2] | MIC [3] | MIC [4] | MIC [5] | MIC [6] | MIC [7] | MIC [8] | MIC [9] | MIC [10] | MIC [11] | MIC [12] | MIC [13] | MIC [14] | MIC [15] | MIC [16] | MIC [17] | MIC [18] | MIC [19] | MIC [20] | further results
1 | Cc1ccc(CO/N=C2\CN(c3nc4c(cc3F)c(=O)c(C(=O)O)cn4[C@@H]3C[C@@H]3F)CC2CN)cc1 (stereo partly specified) | 8 µg/mL (≈ 16.1 µM) | < 0.008 µg/mL | 8 µg/mL (≈ 16.1 µM) | < 0.008 µg/mL | 64 µg/mL (≈ 129 µM) | < 0.008 µg/mL | 2 µg/mL (≈ 4.02 µM) | 128 µg/mL (≈ 257 µM) | 0.015 µg/mL (≈ 0.0302 µM) | 8 µg/mL (≈ 16.1 µM) | 8 µg/mL (≈ 16.1 µM) | 32 µg/mL (≈ 64.3 µM) | 4 µg/mL (≈ 8.04 µM) | 64 µg/mL (≈ 129 µM) | 2 µg/mL (≈ 4.02 µM) | 8 µg/mL (≈ 16.1 µM) | 128 µg/mL (≈ 257 µM) | 32 µg/mL (≈ 64.3 µM) | 8 µg/mL (≈ 16.1 µM) | 16 µg/mL (≈ 32.2 µM) | MIC [21]: < 0.008 µg/mL; MIC [22]: 64 µg/mL (≈ 129 µM); MIC [23]: 8 µg/mL (≈ 16.1 µM); MIC [24]: 16 µg/mL (≈ 32.2 µM); MIC90 [25]: < 0.25 µg/mL; MIC [26]: 8 µg/mL (≈ 16.1 µM); MIC [27]: 4 µg/mL (≈ 8.04 µM); MIC [28]: 8 µg/mL (≈ 16.1 µM); MIC [29]: 4 µg/mL (≈ 8.04 µM); MIC [30]: 2 µg/mL (≈ 4.02 µM); MIC [31]: 8 µg/mL (≈ 16.1 µM); MIC [32]: < 0.008 µg/mL; MIC [33]: < 0.008 µg/mL; MIC [34]: 8 µg/mL (≈ 16.1 µM); MIC [35]: 128 µg/mL (≈ 257 µM); MIC [36]: 0.5 µg/mL (≈ 1.01 µM); MIC [37]: 4 µg/mL (≈ 8.04 µM); MIC [38]: 0.5 µg/mL (≈ 1.01 µM)
2 | CCO/N=C1\CN(c2nc3c(cc2F)c(=O)c(C(=O)O)cn3[C@@H]2C[C@@H]2F)CC1(C)CN (stereo partly specified) | 8 µg/mL (≈ 18.4 µM) | < 0.008 µg/mL | 4 µg/mL (≈ 9.19 µM) | 0.03 µg/mL (≈ 0.0689 µM) | 128 µg/mL (≈ 294 µM) | < 0.008 µg/mL | 4 µg/mL (≈ 9.19 µM) | 128 µg/mL (≈ 294 µM) | < 0.008 µg/mL | 8 µg/mL (≈ 18.4 µM) | 8 µg/mL (≈ 18.4 µM) | 8 µg/mL (≈ 18.4 µM) | 4 µg/mL (≈ 9.19 µM) | 128 µg/mL (≈ 294 µM) | 2 µg/mL (≈ 4.59 µM) | 8 µg/mL (≈ 18.4 µM) | 128 µg/mL (≈ 294 µM) | 32 µg/mL (≈ 73.5 µM) | 4 µg/mL (≈ 9.19 µM) | 8 µg/mL (≈ 18.4 µM) | MIC [21]: < 0.008 µg/mL; MIC [22]: 128 µg/mL (≈ 294 µM); MIC [23]: 4 µg/mL (≈ 9.19 µM); MIC [24]: 32 µg/mL (≈ 73.5 µM); MIC90 [25]: 0.333 µg/mL (≈ 0.765 µM); MIC [26]: 8 µg/mL (≈ 18.4 µM); MIC [27]: 8 µg/mL (≈ 18.4 µM); MIC [28]: 8 µg/mL (≈ 18.4 µM); MIC [29]: 2 µg/mL (≈ 4.59 µM); MIC [30]: 2 µg/mL (≈ 4.59 µM); MIC [31]: 4 µg/mL (≈ 9.19 µM); MIC [32]: < 0.008 µg/mL; MIC [33]: < 0.008 µg/mL; MIC [34]: 4 µg/mL (≈ 9.19 µM); MIC [35]: 128 µg/mL (≈ 294 µM); MIC [36]: 2 µg/mL (≈ 4.59 µM); MIC [37]: 2 µg/mL (≈ 4.59 µM); MIC [38]: 2 µg/mL (≈ 4.59 µM)
